FN deposition inh: fibronectin deposition inhibition. hit rate 0.086% among 350,000. AH1F fibroblasts, Alexa488-fibronectin deposition fluorescence, overnight. inhibition, % at 12.6 µM;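 active = mean inhibition across replicates of 30% or more, regardless of how many single replicates reach that level; inconclusive = mean under 30% yet at least half of replicates reach 30%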
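Material – AH1F fibroblast monolayer, labelled fibronectin deposition · Reagent – labelled fibronectin 24 nM · Timing – 1 h adhesion, overnight exposure · Measured by – fluorescence at 485 nm excitation, 525 nm emission · Read-out – inhibition of fibronectin deposition signal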
DENV2 CPE: DENV2-induced cell death inhibition; DENV2-infected cells, cytopathic effect rescue, plate reader; CPE inhibition, % at 9.99 µM; hit rate 1.7% among 350,000; AID 651640; in the data active = CPE inhibition above about 20%, passing the limit was not always enough; inconclusive = no clear call, values can overlap the other calls; tested in BHK-21 cells
XiGFP reactiv: X-chromosome reactivation activator; XiGFP mouse fibroblasts, % GFP-positive cells imaging, 3 d; cells co-treated with 5-aza-dC sensitizer; scaled so ellipticine positive control = 100%; activation, % at 7.58 µM; hit rate 0.055% among 360,000; AID 743238;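 active = mean normalized replicate activation at least 10% and every replicate at or above 10%; inconclusive = only one of the two criteria met; inactive = mean below 10% and not all replicates reach 10%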
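Assay system – SV40-immortalized XiGFP fibroblast cells, line 68-5-11 · Buffer or medium – DMEM supplemented with 5-aza-dC as sensitizing agent · Dosing – one concentration, pinned · Benchmarks – positive control ellipticine, 6 µM final · Times – 3 days compound exposure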
Casp6 inh: blocks human caspase-6 cleavage activity; purified caspase-6, Z-VEID-R110 cleavage fluorescence; inhibition, % at 12.5 µM; hit rate 0.53% among 350,000; AID 686996;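 active = mean inhibition across replicates at least about 35%, with every replicate also reaching that limit, limit read from the data; inconclusive = only one of the two criteria met; inactive = neither criterion met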
Target sequence (P55212 24-179 limits assumed): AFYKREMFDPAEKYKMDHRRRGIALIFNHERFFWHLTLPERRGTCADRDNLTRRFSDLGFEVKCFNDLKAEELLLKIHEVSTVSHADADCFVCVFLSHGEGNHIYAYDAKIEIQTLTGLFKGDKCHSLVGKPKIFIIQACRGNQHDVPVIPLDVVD
Target sequence (P55212 194-293 limits assumed): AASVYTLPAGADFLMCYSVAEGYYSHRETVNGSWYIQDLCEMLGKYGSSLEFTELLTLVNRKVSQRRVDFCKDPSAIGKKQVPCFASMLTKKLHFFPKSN
CaV13 ICDI inh: Disruptors of the CACNA1D IQ motif to Ca2+-dependent inactivation inhibitor domain association, primary screening, Förster resonance energy transfer in intact living … | inhibition, % at 12.3 µM | HEK cells, CFP/YFP FRET ICDI-IQ, plate reader, 10 min; percent FRET-ratio fall versus neutral wells | hit rate 0.098% among 340,000;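 active = mean replicate inhibition of at least 30% and at least 1% of replicates passing that level; inconclusive = only one of the two criteria is met; inactive = neither criterion is met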
Of the large screens only hits and unclear results are named; the others gave an inactive call; ! = not active in a repeat. An excerpt weighted towards active compounds, which were near 2% of everything screened.

CO[C@H]1CN(C)C(=O)c2cc(NC(=O)c3ccccc3F)ccc2OC[C@H](C)N(CC2CC2)C[C@@H]1C	none (no result: CaV13 ICDI inh)
NNC(=O)c1ccc(-c2ccccc2F)cc1	DENV2 CPE 27.3
C/C=C/c1ccc([C@@H]2[C@H](CO)N(C(=O)Cc3ccncc3)[C@H]2CNC(C)=O)cc1	DENV2 CPE 31 (no result: Casp6 inh, CaV13 ICDI inh)
C[C@@H]1CN([C@@H](C)CO)C(=O)Cc2cc(NC(=O)NC3CCCCC3)ccc2O[C@@H]1CN(C)Cc1ccc(Cl)c(Cl)c1	DENV2 CPE 59 (no result: FN deposition inh, CaV13 ICDI inh)
CCCNC(=O)N1C[C@@H](O)COC[C@H]2O[C@@H](CC(=O)N3CCOCC3)CC[C@@H]21	none (no result: CaV13 ICDI inh)
COc1ccc(CN(C)C[C@@H]2OCCCC[C@H](C)Oc3ccc(NS(=O)(=O)c4ccccc4)cc3C(=O)N([C@@H](C)CO)C[C@@H]2C)cc1	DENV2 CPE inconclusive (no result: CaV13 ICDI inh)
COc1ccc2[nH]c(=O)cc(C(=O)O)c2c1	none
COc1ccc(NC(=O)CC2C(=O)N(c3ccccc3)C(=O)N2CCc2cccs2)cc1 (stereo not drawn)	none
CN1CCN(CC(O)COC(c2ccccc2)c2ccccc2)CC1 (stereo not drawn)	none (no result: Casp6 inh)
COc1ccc2c3c([nH]c2c1)[C@@H](CO)N(S(C)(=O)=O)CC31CCN(C(=O)Cc2cccnc2)CC1	none (no result: FN deposition inh, CaV13 ICDI inh)
CC(=O)C1=C(O)C(=O)N(c2ccc(O)cc2)C1c1ccc([N+](=O)[O-])cc1 (stereo not drawn)	FN deposition inh 36
Cc1ccc2nc(N3C(=O)C(O)=C(C(=O)c4ccc(C)o4)C3c3ccco3)sc2c1 (stereo not drawn)	Casp6 inh 48
C[C@@H]1CN([C@H](C)CO)C(=O)c2cc(N(C)C)ccc2O[C@@H](C)CCCCO[C@H]1CN(C)C(=O)CCC(F)(F)F	none (no result: FN deposition inh, CaV13 ICDI inh)
CCCN1[C@@H]2c3ccc(-c4cccnc4)c(=O)n3C[C@H]1[C@H](CO)[C@H]2C(=O)NCCc1cn(C)cn1	none (no result: FN deposition inh, CaV13 ICDI inh)
O=C(CCCCCn1c(=S)[nH]c2ccc(N3CCOCC3)cc2c1=O)NCc1ccc(Cl)cc1	none
COc1ccccc1NC(=O)N[C@H]1CC[C@@H](CCNS(=O)(=O)c2ccc(Cl)cc2)O[C@H]1CO	DENV2 CPE 20 (no result: CaV13 ICDI inh)
COc1cccc(NC(=O)Nc2ccc3c(c2)C(=O)N(C)C[C@H](OC)[C@@H](C)CN(CC2CC2)[C@@H](C)CO3)c1	DENV2 CPE 22 (no result: CaV13 ICDI inh)
O=C(C1CC1)N1C[C@@H]2N[C@H](C1)C2c1ccc(-c2cccc(F)c2)cc1 (stereo partly drawn)	DENV2 CPE 59.1! (no result: Casp6 inh, CaV13 ICDI inh)
C[C@@H]1CN([C@@H](C)CO)C(=O)c2cc(NC(=O)Nc3cccc4ccccc34)ccc2O[C@H]1CN(C)CC1CCCCC1	DENV2 CPE 34 (no result: FN deposition inh, CaV13 ICDI inh)
CN1CCCCN2[C@@H](CO)[C@H](c3ccc(-c4ccccc4)cc3)[C@@H]2C1	DENV2 CPE 32.3 (no result: FN deposition inh, CaV13 ICDI inh)
CCOC(=O)c1ccccc1NC(=O)Cn1c(-c2nonc2N)nc2ccccc21	FN deposition inh active (no result: DENV2 CPE, XiGFP reactiv, Casp6 inh)
CC(SC(=S)N1CCOCC1)C(=O)O (stereo not drawn)	none (no result: FN deposition inh, DENV2 CPE, XiGFP reactiv, Casp6 inh)
C[C@H]1CN([C@@H](C)CO)C(=O)c2cc(C3=CCCCC3)cnc2O[C@@H]1CN(C)C(=O)c1ccccc1	none (no result: CaV13 ICDI inh)
CO[C@@H]1CN(C)C(=O)c2cc(NS(=O)(=O)c3ccccc3)ccc2OC[C@@H](C)NC[C@@H]1C	DENV2 CPE 29 (no result: CaV13 ICDI inh)
O=C(CN1CCOCC1)NCC[C@H]1CC[C@@H](NS(=O)(=O)c2ccc(F)cc2)[C@H](CO)O1	none (no result: FN deposition inh, CaV13 ICDI inh)
COc1cccc(NC(=O)C[C@H]2CC[C@@H]3[C@@H](COc4ccc(NC(C)=O)cc4C(=O)N3C)O2)c1	none (no result: CaV13 ICDI inh)
C[C@H](CO)N1C[C@H](C)[C@H](CN(C)C(=O)Nc2cccc3ccccc23)OCCCC[C@H](C)Oc2ccc(NC(=O)Nc3ccc(F)cc3)cc2C1=O	DENV2 CPE 25 (no result: CaV13 ICDI inh)
N#Cc1ccc(-c2ccc3c(c2)[C@H]2[C@H](CCN2C(=O)C2CCC2)[C@H](CO)N3)cc1	DENV2 CPE 34.9 (no result: CaV13 ICDI inh)
CCCNC(=O)C[C@@H]1CC[C@H]2[C@@H](COC[C@@H](O)CN2C(=O)c2cccnc2)O1	none (no result: CaV13 ICDI inh)
COCc1cccc(-c2csc(C(N)c3ccc(F)c(F)c3)n2)c1 (stereo not drawn)	DENV2 CPE 21.1
O=C(O)c1ccc2c3c(cccc13)C(=O)N(c1ccccc1)C2=O	Casp6 inh 50
C[C@@H]1CN([C@H](C)CO)C(=O)c2cc(C#CCN(C)C)cnc2O[C@@H]1CN(C)C(=O)c1cccc(F)c1	DENV2 CPE inconclusive (no result: CaV13 ICDI inh)
Cc1nn(-c2ccccc2)c(N)c1C1(O)C(=O)N(C(C)C)c2ccccc21 (stereo not drawn)	none
COc1ccc2c3c([nH]c2c1)[C@@H](CO)N(C(=O)CC1CC1)CC31CN(C(=O)CC2CC2)C1	none (no result: FN deposition inh, Casp6 inh, CaV13 ICDI inh)
Cc1noc(C)c1S(=O)(=O)N(C)C[C@H]1Oc2ccc(NC(=O)Nc3ccccc3)cc2C(=O)N([C@H](C)CO)C[C@@H]1C	none (no result: FN deposition inh, DENV2 CPE, Casp6 inh, CaV13 ICDI inh)
COc1cccc(-c2ccc3c(c2)[C@H]2[C@H](CCN2C(=O)NC2CCCCC2)[C@@H](CO)N3C)c1	none (no result: CaV13 ICDI inh)
O=C(c1cccc(Cl)c1)N1CCC2(CC1)NCCc1[nH]cnc12	DENV2 CPE 27.1
OC[C@H]1[C@@H]2c3ccccc3NC[C@@H]2N1Cc1ccccc1Cl	DENV2 CPE 33 (no result: CaV13 ICDI inh)
CCc1ccccc1NC(=O)Cn1cccc1C1=NC(c2ccccc2)CO1 (stereo not drawn)	none (no result: FN deposition inh, DENV2 CPE, Casp6 inh)
